# Assay results: ChEMBL document CHEMBL1145502, “Roxithromycin favorably modifies the initial phase of resistance against infection with macrolide-resistant Streptococcus pneumoniae in a murine pneumonia model” (Antimicrob Agents Chemother, 2007)
# Activity calls are given as the source filed them. The calls are words filed in the database; no cut-off is given here.
# Legend:
# Streptococcus pneumoniae [1] = assay: Antimicrobial activity against Streptococcus pneumoniae NMU112 infected in po dosed CBA/J mouse assessed as delaying in development of bacteremia […]; format: functional, organism-based
# Streptococcus pneumoniae [2] = assay: Antimicrobial activity against Streptococcus pneumoniae NMUP45; format: functional
# Summary of the method: (§1)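 Broth microdilution MIC (NCCLS method) in Mueller-Hinton broth with 3% lysed horse blood; clinical isolates NMU605 (serotype 3) and NMUP45 (serotype 4).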
# Streptococcus pneumoniae [3] = assay: Antimicrobial activity against Streptococcus pneumoniae NMU112; format: functional
# Summary of the method: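 Broth microdilution MIC per NCCLS in Mueller-Hinton broth with 3% lysed horse blood.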
# Streptococcus pneumoniae [4] = assay: Reduction of pneumolysin production in Streptococcus pneumoniae NMU112 lysates at 5 ug/mL after 12 hrs by Western blot relative to control; format: functional, organism-based
# Summary of the method: (§2)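 NMU112 at 5 × 10⁷ CFU/ml in THY cultured with macrolide at 37°C for 12 h, then whole-cell sonicated lysates run on SDS-PAGE and immunoblotted for pneumolysin. Band densitometry as mean % of drug-free culture; two cultures per dose per experiment, three experiments.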
# Streptococcus pneumoniae [5] = assay: Reduction of pneumolysin production in Streptococcus pneumoniae NMU112 lysates at 10 ug/mL after 12 hrs by Western blot relative to control; format: functional, organism-based; summary of the method: as §2
# Streptococcus pneumoniae [6] = assay: Antimicrobial activity against drug-resistant Streptococcus pneumoniae NMU112 infected CBA/J mouse assessed as median survival time at 10 mg/kg, po relative to control; format: functional
# Summary of the method: (§3)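 Male CBA/J mice, 3-4 weeks old, 28-30 g. Macrolide given by oral gavage in saline for 3 days; RXM, ERY and CLR twice daily at 12-h intervals, AZM once daily. Saline controls. 24 h after the last dose, mice were infected intratracheally with 5 × 10⁴ CFU NMU112 (erm(B)/mef(A)). Kaplan-Meier survival and median survival time, log rank test; 10 mice per group per experiment.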
# Streptococcus pneumoniae [7] = assay: Antimicrobial activity against Streptococcus pneumoniae NMU605; format: functional; summary of the method: as §1
# Streptococcus pneumoniae [8] = assay: Inhibition of pneumococcal surface protein A production in Streptococcus pneumoniae NMU112 lysates at 10 ug/mL after 12 hrs by Western blot relative to control; format: functional, organism-based
# Summary of the method: (§4)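 Strain NMU112 (5 × 10⁷ CFU/ml in THY) cultured 12 h at 37°C with drug. Sonicated whole-cell lysates run on SDS-PAGE and Western blotted; bands measured by densitometry as % of drug-free culture. Two cultures per dose, three experiments (n = 5–6).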
# Streptococcus pneumoniae [9] = assay: Antimicrobial activity against drug-resistant Streptococcus pneumoniae NMU112 infected CBA/J mouse assessed as median survival time at 20 mg/kg, po relative to control; format: functional; summary of the method: as §3
# Mus musculus [10] = species: Mus musculus; assay: Reduction of MMP7 expression level in UV rays killed Streptococcus pneumoniae NMU112 infected CBA/J mouse bronchoalveolar lavage fluid relative to control; format: functional, organism-based; conditions: Lung
# Lung [11] = assay: Drug level in Streptococcus pneumoniae NMU112 infected CBA/J mouse lung tissue at 5 mg/kg/day, po after 72 hrs; format: ADME, organism-based; design: route oral; conditions: in vivo
# Summary of the method: (§5)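 Oral gavage at 5 mg/kg/day (0.075 mg twice daily, six doses). Plasma and PBS lung homogenates were taken 24, 48 and 72 h after the last dose. Assayed by HPLC-electrochemical detection with an erythromycin internal standard; linear ranges 0.15–10.5 (plasma) and 0.4–11.8 μg/ml (lung). Five mice per time point; mean ± SD.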
# Streptococcus pneumoniae [12] = assay: Reduction in Streptococcus pneumoniae NMU112 infection induced elevation in syndecan-1 shedding in po dosed CBA/J mouse bronchoalveolar lavage fluid relative to control; format: functional, organism-based; conditions: Lung
# Summary of the method: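 Syndecan-1 ectodomains in 100 μl BALF measured by sandwich ELISA: 281-2 capture antibody, biotinylated 281-2 detection, streptavidin-HRP/TMB, read at 450 nm. Range 2.5–245 ng/ml. Three mice per time point, triplicate, three experiments.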
# Streptococcus pneumoniae [13] = assay: Antimicrobial activity against drug-resistant Streptococcus pneumoniae NMU112 infected CBA/J mouse assessed as median survival time at 7.5 mg/kg, po relative to control; format: functional; summary of the method: as §3
# Streptococcus pneumoniae [14] = assay: Antimicrobial activity against Streptococcus pneumoniae NMU112 infected in po dosed CBA/J mouse blood assessed as number of colony forming units after 5 days relative to control; format: functional
# Summary of the method: (§6)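 CBA/J mice (28–30 g) dosed by oral gavage twice daily for 3 days, saline as control. Infected 24 h after the last dose with 5 × 10⁴ CFU via the oropharynx under light ketamine/xylazine anesthesia. Blood, lung homogenate and pooled BALF supernatant were plated on agar with 200 μg/ml ERY and incubated about 24 h at 37°C for CFU. Three mice per group per time point, three experiments.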
# Lung [15] = assay: Drug level in Streptococcus pneumoniae NMU112 infected CBA/J mouse lung tissue at 5 mg/kg/day, po after 24 hrs; format: ADME, organism-based; design: route oral; conditions: in vivo; summary of the method: as §5
# Plasma [16] = assay: Drug level in Streptococcus pneumoniae NMU112 infected CBA/J mouse plasma at 5 mg/kg/day, po after 72 hrs; format: ADME, organism-based; design: route oral; conditions: in vivo; summary of the method: as §5
# Streptococcus pneumoniae [17] = assay: Antimicrobial activity against drug-resistant Streptococcus pneumoniae NMU112 infected CBA/J mouse assessed as animal survival at 1.25 mg/kg, po; format: functional, organism-based; design: dose 1.25 mg/kg; summary of the method: as §3
# Mus musculus [18] = species: Mus musculus; assay: Reduction of polymorphonuclear leukocytes in UV rays killed Streptococcus pneumoniae NMU112 infected CBA/J mouse bronchoalveolar lavage fluid relative to control; format: functional, organism-based; conditions: Lung
# Streptococcus pneumoniae [19] = assay: Antimicrobial activity against Streptococcus pneumoniae NMU112 infected in po dosed CBA/J mouse blood assessed as number of colony forming units after 6 days relative to control; format: functional; summary of the method: as §6
# Lung [20] = assay: Drug level in Streptococcus pneumoniae NMU112 infected CBA/J mouse lung tissue at 5 mg/kg/day, po after 48 hrs; format: ADME, organism-based; design: route oral; conditions: in vivo; summary of the method: as §5
# Plasma [21] = assay: Drug level in Streptococcus pneumoniae NMU112 infected CBA/J mouse plasma at 5 mg/kg/day, po after 24 hrs; format: ADME, organism-based; design: route oral; conditions: in vivo; summary of the method: as §5
# Plasma [22] = assay: Drug level in Streptococcus pneumoniae NMU112 infected CBA/J mouse plasma at 5 mg/kg/day, po after 48 hrs; format: ADME, organism-based; design: route oral; conditions: in vivo; summary of the method: as §5
# Streptococcus pneumoniae [23] = assay: Reduction in Streptococcus pneumoniae NMU112 infection-induced elevation in keratinocyte-derived chemokine level in po dosed CBA/J mouse lung after 12 hrs by sandwich ELISA relative to control; format: functional, organism-based
# Summary of the method: (§7)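 Lung homogenate in lysis buffer with protease inhibitors, 30 min on ice, spun 12,000 × g 20 min at 4°C. KC or MCP-1 measured by sandwich ELISA, detection limit 2 pg/ml. Three mice per group per time point after infection with 5 × 10⁴ CFU, each sample in triplicate, two experiments.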
# Streptococcus pneumoniae [24] = assay: Reduction of pneumolysin production in Streptococcus pneumoniae NMU112 infected CBA/J mouse lung lysates after 48 hrs of infection by Western blot relative to control; format: functional, organism-based
# Summary of the method: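 Left lungs (n, 3 per group per time point) homogenised in Tris-HCl pH 7.5 with NaCl and Triton X, then centrifuged. Extract (1 mg protein) immunoprecipitated with anti-PLY on protein G beads, run on SDS-12% PAGE and blotted. Band densitometry expressed as % of control mice after oral pretreatment and intratracheal NMU112 infection.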
# Streptococcus pneumoniae [25] = assay: Increase in Streptococcus pneumoniae NMU112 infection-induced reduction in MCP1 level in po dosed CBA/J mouse lung by sandwich ELISA relative to control
# Streptococcus pneumoniae [26] = assay: Antimicrobial activity against Streptococcus pneumoniae NMU112 infected in po dosed CBA/J mouse blood assessed as number of colony forming units after 7 days relative to control; format: functional; summary of the method: as §6
# Streptococcus pneumoniae [27] = assay: Antimicrobial activity against drug-resistant Streptococcus pneumoniae NMU112 infected CBA/J mouse assessed as median survival time at 5 mg/kg, po relative to control; format: functional; summary of the method: as §3
# Streptococcus pneumoniae [28] = assay: Reduction in Streptococcus pneumoniae NMU112 infection-induced elevation in keratinocyte-derived chemokine level in po dosed CBA/J mouse bronchoalveolar lavage fluid after 8 hrs by sandwich ELISA relative to control; format: functional, organism-based; conditions: Lung
# Streptococcus pneumoniae [29] = assay: Increase in Streptococcus pneumoniae NMU112 infection-induced reduction in MCP1 level in po dosed CBA/J mouse lung after 12 to 36 hrs by sandwich ELISA relative to control; format: functional, organism-based; summary of the method: as §7
# Streptococcus pneumoniae [30] = assay: Antimicrobial activity against Streptococcus pneumoniae NMU112 infected in po dosed CBA/J mouse bronchoalveolar lavage fluid assessed as reduction in number of colony forming units after 24 to 48 hrs relative to control; format: functional, organism-based; conditions: Lung; summary of the method: as §6
# Streptococcus pneumoniae [31] = assay: Antimicrobial activity against Streptococcus pneumoniae NMUP45 infected CBA/J mouse assessed as animal survival at => 5 mg/kg, po relative to control; format: functional, organism-based; design: dose 5 mg/kg
# Streptococcus pneumoniae [32] = assay: Antimicrobial activity against Streptococcus pneumoniae NMU112 infected in po dosed CBA/J mouse lungs assessed as reduction in number of colony forming units after 24 to 48 hr relative to control; format: functional, organism-based; summary of the method: as §6
# Streptococcus pneumoniae [33] = assay: Inhibition of Streptococcus pneumoniae NMU112 infection-induced polymorphonuclear leukocytes infiltration in CBA/J mouse lung assessed as MPO activity after 12 hrs relative to control; format: functional, organism-based
# Summary of the method: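 Lungs (n = 4 per group per time point) removed after blood collection, weighed and frozen, then assayed with an MPO kit. Activity given as units per mg protein.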
# Streptococcus pneumoniae [34] = assay: Reduction of pneumococcal surface protein A in Streptococcus pneumoniae NMU112 infected CBA/J mouse lung lysates after 48 hrs by Western blot relative to control; format: functional, organism-based
# Summary of the method: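 Left-lung Triton X extract (1 mg protein) immunoprecipitated with anti-PspA on protein G beads, then run on SDS-12% PAGE and Western blotted. Densitometry given as % of control. Three mice per group per time point.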
# Streptococcus pneumoniae [35] = assay: Inhibition of Streptococcus pneumoniae NMU112 induced MMP7 expression level in po dosed CBA/J mouse assessed as decrease in caseinolytic activity after 6 to 48 hrs relative to control; format: functional, organism-based
# Summary of the method: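 Casein zymography on lung extract (100 μg protein) in 4–16% casein gels. The 19-kDa mature MMP-7 lysis band was scanned by densitometry and expressed as % of infected controls. Five to six mice per time point, three experiments.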
# Streptococcus pneumoniae [36] = assay: Antimicrobial activity against Streptococcus pneumoniae NMU112 infected in po dosed CBA/J mouse blood assessed as number of colony forming units after 4 days relative to control; format: functional; summary of the method: as §6
# Streptococcus pneumoniae [37] = assay: Inhibition of pneumococcal surface protein A production in Streptococcus pneumoniae NMU112 lysates at 5 ug/mL after 12 hrs by Western blot relative to control; format: functional, organism-based; summary of the method: as §4
# Streptococcus pneumoniae [38] = assay: Antimicrobial activity against Streptococcus pneumoniae NMU605 infected CBA/J mouse assessed as animal survival at => 2.5 mg/kg, po relative to control; format: functional, organism-based; design: dose 2.5 mg/kg
smiles,measurement,setting,value
CC[C@H]1OC(=O)[C@H](C)[C@@H](O[C@H]2C[C@@](C)(OC)[C@@H](O)[C@H](C)O2)[C@H](C)[C@@H](O[C@@H]2O[C@H](C)C[C@H](N(C)C)[C@H]2O)[C@](C)(O)C[C@@H](C)C(=O)[C@H](C)[C@@H](O)[C@]1(C)O [ERYTHROMYCIN],Activity,Streptococcus pneumoniae [1],Active
same,MIC,Streptococcus pneumoniae [2],2 µg/mL
same,MIC,Streptococcus pneumoniae [3],≥ 256 µg/mL
same,Activity,Streptococcus pneumoniae [4],Active
same,Activity,Streptococcus pneumoniae [5],Active
same,MST,Streptococcus pneumoniae [6],5.27 days
same,MIC,Streptococcus pneumoniae [7],0.03 µg/mL
same,Activity,Streptococcus pneumoniae [8],Active
same,MST,Streptococcus pneumoniae [9],6.78 days
CC[C@H]1OC(=O)[C@H](C)[C@@H](O[C@H]2C[C@@](C)(OC)[C@@H](O)[C@H](C)O2)[C@H](C)[C@@H](O[C@@H]2O[C@H](C)C[C@H](N(C)C)[C@H]2O)[C@](C)(O)C[C@@H](C)/C(=N\OCOCCOC)[C@H](C)[C@@H](O)[C@]1(C)O [ROXITHROMYCIN],Activity,Mus musculus [10],Active
same,Concn,Lung [11],650 ng/mL
same,MIC,Streptococcus pneumoniae [2],4 µg/mL
same,Activity,Streptococcus pneumoniae [12],Active
same,MST,Streptococcus pneumoniae [13],6.3 days
same,log10CFU/ml,Streptococcus pneumoniae [14],3.68
same,Concn,Lung [15],5220 ng/mL
same,Concn,Plasma [16],540 ng/mL
same,Activity,Streptococcus pneumoniae [17],inactive
same,Activity,Mus musculus [18],Active
same,log10CFU/ml,Streptococcus pneumoniae [19],4.27
same,Concn,Lung [20],2870 ng/mL
same,MIC,Streptococcus pneumoniae [3],≥ 256 µg/mL
same,Activity,Streptococcus pneumoniae [4],inactive
same,Concn,Plasma [21],3870 ng/mL
same,Concn,Plasma [22],1360 ng/mL
same,Activity,Streptococcus pneumoniae [23],Active
same,Activity,Streptococcus pneumoniae [24],Active
same,MST,Streptococcus pneumoniae [6],6.6 days
same,Activity,Streptococcus pneumoniae [25],Active
same,log10CFU/ml,Streptococcus pneumoniae [26],>=5.11
same,MIC,Streptococcus pneumoniae [7],0.06 µg/mL
same,MST,Streptococcus pneumoniae [27],5.8 days
same,Activity,Streptococcus pneumoniae [28],Active
same,Activity,Streptococcus pneumoniae [29],Active
same,Activity,Streptococcus pneumoniae [30],Active
same,Activity,Streptococcus pneumoniae [31],Active
same,Activity,Streptococcus pneumoniae [32],Active
same,Activity,Streptococcus pneumoniae [33],Active
same,Activity,Streptococcus pneumoniae [34],Active
same,Activity,Streptococcus pneumoniae [35],Active
same,log10CFU/ml,Streptococcus pneumoniae [36],2.14
same,Activity,Streptococcus pneumoniae [37],inactive
same,Activity,Streptococcus pneumoniae [38],Active
